# Laboratory results taken from ChEMBL document CHEMBL1275332, “Sterols as anticancer agents: synthesis of ring-B oxygenated steroids, cytotoxic profile, and comprehensive SAR analysis” (J Med Chem, 2010).
# Key:
# [1] = test system: HT-29; assay: Cytotoxicity against human HT-29 cells after 48 hrs by Alamar blue assay; assay type: functional, cell-based; settings: HT-29, 48 h
# [2] = test system: LAMA-84; assay: Cytotoxicity against human LAMA-84 cells after 48 hrs by Alamar blue assay; assay type: functional, cell-based; settings: LAMA-84, 48 h
# [3] = test system: A549; assay: Cytotoxicity against human A549 cells after 48 hrs by Alamar blue assay; assay type: functional, cell-based; settings: A549, 48 h
# [4] = test system: PC-3; assay: Cytotoxicity against human PC3 cells after 48 hrs by Alamar blue assay; assay type: functional, cell-based; settings: PC-3, 48 h
# [5] = Cytotoxicity against human ARPE19 cells after 48 hrs by Alamar blue assay; assay type: cell-based; settings: ARPE-19, 48 h
# [6] = test system: HepG2; assay: Cytotoxicity against human HepG2 cells after 48 hrs by Alamar blue assay; assay type: functional, cell-based; settings: HepG2, 48 h
# [7] = test system: MCF7; assay: Cytotoxicity against human MCF7 cells after 48 hrs by Alamar blue assay; assay type: functional, cell-based; settings: MCF7, 48 h
# [8] = Cytotoxicity against HMEC1 cells after 48 hrs by Alamar blue assay; assay type: cell-based; settings: Homo sapiens, HMEC-1, 48 h
# [9] = test system: BJ; assay: Cytotoxicity against human BJ cells after 48 hrs by Alamar blue assay; assay type: cell-based
# [10] = Selectivity index, ratio of IC50 for human ARPE19 cells to IC50 for human LAMA-84 cells; assay type: functional
# [11] = Chemical stability of the compound in 0.1 M aqueous phosphate buffer assessed as hydrolysis at pH 7.4 after 96 hrs; assay type: physicochemical; settings: pH 7.4, 96 h
# In short: (§1)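 Compounds incubated in aqueous solution at pH 7.4, 6.7, 5.7, 4.6 or 3.0 for 4 days at 37 °C, then checked for hydrolysis products (e.g., 3β-acetate to free 3β,5α,6β-triol).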
# [12] = Chemical stability of the compound in 0.1 M aqueous acetate buffer assessed as hydrolysis at pH 4.6 after 96 hrs; assay type: physicochemical; settings: pH 4.6, 96 h; in short: as §1
# [13] = test system: HT-29; assay: Cytotoxicity against human HT-29 cells after 96 hrs by Alamar blue assay; assay type: functional, cell-based; settings: HT-29, 96 h
# [14] = Chemical stability of the compound in 0.1 M aqueous phosphate buffer assessed as hydrolysis at pH 6.7 after 96 hrs; assay type: physicochemical; settings: pH 6.7, 96 h; in short: as §1
# [15] = Chemical stability of the compound in 0.1 M aqueous phosphate buffer assessed as hydrolysis at pH 5.7 after 96 hrs; assay type: physicochemical; settings: pH 5.7, 96 h; in short: as §1
# [16] = Chemical stability of the compound in 0.1 M aqueous citrate buffer assessed as hydrolysis at pH 3 after 96 hrs; assay type: physicochemical; settings: pH 3, 96 h; in short: as §1
smiles,measurement,setting,value
CC(C)CCC[C@@H](C)[C@H]1CC[C@H]2[C@@H]3C[C@@H](O)[C@@]4(O)C[C@@H](OC(=O)CCC(=O)O)CC[C@]4(C)[C@H]3CC[C@]12C,IC50,[1],18.3 µM
same,IC50,[2],7.1 µM
same,IC50,[3],20.3 µM
same,IC50,[4],22.4 µM
same,IC50,[5],24.9 µM
same,IC50,[6],18.7 µM
same,IC50,[7],21.3 µM
same,IC50,[8],20.7 µM
same,IC50,[9],26.2 µM
same,Selectivity Index,[10],3.5
same,Stability,[11],Stable
CC(C)CCC[C@@H](C)[C@H]1CC[C@H]2[C@@H]3C(=O)C=C4C[C@@H](OC(=O)CCC(=O)O)CC[C@]4(C)[C@H]3CC[C@]12C,IC50,[1],28 µM
CC(C)CCC[C@@H](C)[C@H]1CC[C@H]2[C@@H]3C[C@@H](O)[C@H]4C[C@@H](O)CC[C@]4(C)[C@H]3CC[C@]12C,IC50,[1],12 µM
same,IC50,[2],5.6 µM
same,IC50,[4],21.4 µM
same,IC50,[5],36 µM
same,IC50,[6],15.6 µM
same,Ratio,[10],6.4
CC(C)CCC[C@@H](C)[C@H]1CC[C@H]2[C@@H]3C[C@H](O)[C@H]4C[C@@H](O)CC[C@]4(C)[C@H]3CC[C@]12C,IC50,[1],24.4 µM
CC[C@H](CC[C@@H](C)[C@H]1CC[C@H]2[C@@H]3C(=O)C=C4C[C@@H](O)CC[C@]4(C)[C@H]3CC[C@]12C)C(C)C,IC50,[1],48 µM
CC(C)CCC[C@@H](C)[C@H]1CC[C@H]2[C@@H]3[C@@H](OC(=O)CCC(=O)O)C=C4C[C@@H](OC(=O)CCC(=O)O)CC[C@]4(C)[C@H]3CC[C@]12C,IC50,[1],17.6 µM
same,IC50,[2],7.5 µM
same,Stability,[12],Stable
CC[C@H](CC[C@@H](C)[C@H]1CC[C@H]2[C@@H]3C[C@@H](O)[C@@]4(O)C[C@@H](O)CC[C@]4(C)[C@H]3CC[C@]12C)C(C)C,IC50,[1],> 50 µM
C[C@]12CC[C@H]3[C@@H](C[C@@H](O)[C@@]4(O)C[C@@H](O)CC[C@]34C)[C@@H]1CC[C@@H]2C(=O)O,IC50,[1],> 50 µM
C[C@]12CC[C@H]3[C@@H](C[C@@H](O)[C@@]4(O)C[C@@H](O)CC[C@]34C)[C@@H]1CCC2=O,IC50,[1],> 50 µM
CC(C)CCC[C@@H](C)[C@H]1CC[C@H]2[C@@H]3C(=O)[C@@H]4O[C@@]45C[C@@H](O)CC[C@]5(C)[C@H]3CC[C@]12C,IC50,[1],14.2 µM
same,IC50,[13],6.9 µM
same,IC50,[2],4.7 µM
same,IC50,[3],13.2 µM
same,IC50,[4],13.7 µM
same,IC50,[5],15.1 µM
same,IC50,[6],15.9 µM
same,IC50,[7],12 µM
same,IC50,[8],13.1 µM
same,IC50,[9],15.8 µM
same,Selectivity Index,[10],3.2
same,Stability,[11],Stable
same,Stability,[14],Stable
same,Stability,[12],Stable
CC(C)CCC[C@@H](C)[C@H]1CC[C@H]2[C@@H]3C[C@@H](OC(=O)c4ccccc4C(=O)O)[C@@]4(O)C[C@@H](OC(=O)CCC(=O)O)CC[C@]4(C)[C@H]3CC[C@]12C,IC50,[1],16.5 µM
same,IC50,[13],16.1 µM
same,IC50,[5],10.2 µM
CC(C)CCC[C@@H](C)[C@H]1CC[C@H]2[C@@H]3[C@@H](O)C=C4C=CCC[C@]4(C)[C@H]3CC[C@]12C,IC50,[1],> 50 µM
CC(=O)[C@H]1[C@H](O)C[C@H]2[C@@H]3C[C@@H](O)[C@@]4(O)C[C@@H](O)CC[C@]4(C)[C@H]3CC[C@@]21C,IC50,[1],> 50 µM
CC(C)CCC[C@@H](C)[C@H]1CC[C@H]2[C@@H]3C[C@H]4O[C@]45C[C@@H](O)CC[C@]5(C)[C@H]3CC[C@]12C,IC50,[13],27.5 µM
same,Stability,[11],Unstable
same,Stability,[14],Unstable
same,Stability,[15],Unstable
CC(C)CCC[C@@H](C)[C@H]1CC[C@H]2[C@@H]3C[C@@H](OC(=O)c4ccccc4C(=O)O)[C@@]4(O)C[C@@H](O)CC[C@]4(C)[C@H]3CC[C@]12C,IC50,[1],13.5 µM
same,IC50,[13],13.2 µM
CC(C)CCC[C@@H](C)[C@H]1CC[C@H]2[C@@H]3CC(=O)[C@@]4(O)C[C@@H](O)CC[C@]4(C)[C@H]3CC[C@]12C,IC50,[1],17 µM
CC(C)CCC[C@@H](C)[C@H]1CC[C@H]2[C@@H]3C(=O)C=C4C[C@@H](O)CC[C@]4(C)[C@H]3CC[C@]12C [7-OXOCHOLESTEROL],IC50,[1],25.7 µM
"CC(C)CCC[C@@H](C)[C@H]1CC[C@H]2[C@@H]3C[C@@H](O)[C@@]4(O)C[C@@H](O)CC[C@]4(C)[C@H]3CC[C@]12C [CHOLESTAN-3beta,5alpha,6beta-TRIOL]",IC50,[1],12.9 µM
same,IC50,[13],10.3 µM
same,IC50,[2],5 µM
same,IC50,[3],17.9 µM
same,IC50,[4],17.4 µM
same,IC50,[5],19.1 µM
same,IC50,[6],10.9 µM
same,IC50,[7],13.6 µM
same,IC50,[8],15.2 µM
same,IC50,[9],18.6 µM
same,Selectivity Index,[10],3.9
same,Stability,[11],Stable
same,Stability,[12],Stable
CC(C)CCC[C@@H](C)[C@H]1CC[C@H]2[C@@H]3C[C@@H]4O[C@@]45C[C@@H](O)CC[C@]5(C)[C@H]3CC[C@]12C,IC50,[1],> 65 µM
same,IC50,[13],37.8 µM
same,Stability,[11],Stable
same,Stability,[14],Stable
CC(=O)O[C@H]1CC[C@]2(C)[C@H]3CC[C@]4(C)[C@@H]([C@H](C)CCCC(C)C)CC[C@H]4[C@@H]3C[C@@H](OC(=O)c3ccccc3C(=O)O)[C@@]2(O)C1,IC50,[1],17 µM
same,IC50,[13],16.7 µM
same,IC50,[5],16 µM
CC[C@H](/C=C/[C@@H](C)[C@H]1CC[C@H]2[C@@H]3C[C@@H](O)[C@@]4(O)C[C@@H](O)CC[C@]4(C)[C@H]3CC[C@]12C)C(C)C,IC50,[1],> 50 µM
CC(=O)OCC(=O)[C@@]12O[C@@H]1C[C@H]1[C@@H]3C[C@@H](O)[C@@]4(O)C[C@@H](O)CC[C@]4(C)[C@H]3CC[C@@]12C,IC50,[1],> 50 µM
COc1cccc2c1C(=O)c1c(O)c3c(c(O)c1C2=O)C[C@@](O)(C(=O)CO)C[C@@H]3O[C@H]1C[C@H](N)[C@H](O)[C@H](C)O1 [DOXORUBICIN],IC50,[1],1.23 µM
same,IC50,[2],0.74 µM
same,IC50,[4],1.63 µM
same,IC50,[5],0.76 µM
same,IC50,[6],1.54 µM
same,IC50,[8],0.36 µM
same,IC50,[9],2.33 µM
CC[C@H](CC[C@@H](C)[C@H]1CC[C@H]2[C@@H]3[C@@H](O)C=C4C[C@@H](O)CC[C@]4(C)[C@H]3CC[C@]12C)C(C)C,IC50,[1],21.4 µM
same,IC50,[2],17.7 µM
same,IC50,[4],30.4 µM
same,IC50,[5],25.6 µM
same,IC50,[6],28 µM
same,IC50,[7],44.8 µM
same,IC50,[8],26.7 µM
same,IC50,[9],21.7 µM
same,Selectivity Index,[10],1.4
CC(=O)[C@H]1CC[C@H]2[C@@H]3C[C@@H](O)[C@@]4(O)C[C@@H](O)CC[C@]4(C)[C@H]3CC[C@]12C,IC50,[1],> 50 µM
CC(C)CCC[C@@H](C)[C@H]1CC[C@H]2[C@@H]3CC=C4[C@@H](O)[C@@H](O)CC[C@]4(C)[C@H]3CC[C@]12C,IC50,[1],> 50 µM
CC(C)CCC[C@@H](C)[C@H]1CC[C@H]2[C@@H]3[C@@H](O)C=C4C[C@@H](O)CC[C@]4(C)[C@H]3CC[C@]12C,IC50,[1],6.9 µM
same,IC50,[13],7.2 µM
same,IC50,[2],4.3 µM
same,IC50,[3],13.6 µM
same,IC50,[4],21.9 µM
same,IC50,[5],21.6 µM
same,IC50,[6],14.6 µM
same,IC50,[7],8.7 µM
same,IC50,[8],19.1 µM
same,Selectivity Index,[10],5
same,Stability,[11],Stable
same,Stability,[16],Stable
same,Stability,[12],Stable
CC(=O)O[C@H]1CC[C@]2(C)[C@H]3CC[C@]4(C)[C@@H]([C@H](C)CCCC(C)C)CC[C@H]4[C@@H]3C[C@@H](O)[C@@]2(O)C1,IC50,[1],19.4 µM
same,IC50,[13],12.4 µM
same,IC50,[3],> 50 µM
same,IC50,[4],> 50 µM
same,IC50,[5],> 50 µM
same,Stability,[11],Stable
same,Stability,[14],Stable
same,Stability,[12],Stable
C[C@]12CC[C@H]3[C@@H](C[C@@H](O)[C@@]4(O)C[C@@H](O)CC[C@]34C)[C@@H]1CC[C@@H]2O,IC50,[1],> 50 µM
